Experimental data as given in ChEMBL document CHEMBL1124794, “Synthesis, chemistry, and antineoplastic activity of alpha-halopyridinium salts: potential pyridone prodrugs of acylated vinylogous carbinolamine tumor inhibitors” (J Med Chem, 1990).
“And” between values parts separate entries of the source, which are not always exact repeats. Equal entries are not always repeated.

Tests used:
[1] = system: L1210; assay: In vivo activity against murine L1210 tumor system at the dose of mg/kg, activity expressed as KE; type: functional, Mus musculus
Outline: (§1)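 L1210 lymphocytic leukemia: ascitic fluid with ca. 10^6 cells injected ip into CD2F1 mice. Dosing started 24 h after inoculation and was repeated daily for five doses in total, from solutions or suspensions made fresh each day. Toxicity day survivors were scored on day 5. Body weight difference is day 5 minus day 1. %T/C is based on median survival time versus controls.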

[2] = In vivo activity against murine M5076 tumor system at the dose of 50 mg/kg, activity expressed as TDS; 10/10; type: functional, Mus musculus
[3] = In vivo activity against murine M5076 tumor system at the dose of 25 mg/kg, activity expressed as TDS; 10/10; type: functional, Mus musculus
Outline: (§2)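 M5076: ascitic fluid with ca. 10^6 cells inoculated ip into CD2F1 mice. Dosing started 24 h after inoculation and was then given every 4 days for four doses in total, from solutions or suspensions made fresh each day. Toxicity day survivors were scored on day 5. Body weight difference is day 14 minus day 1. %T/C is based on median survival time versus controls.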

[4] = In vivo activity against murine M5076 tumor system at the dose of 50 mg/kg, activity expressed as KE; type: functional, Mus musculus
[5] = system: P388; assay: In vivo activity against P388 Lymphocytic Leukemia in CD2F1 mice at the dose of mg/kg, activity expressed as KE; type: functional, Mus musculus
[6] = Effect of pH on the hydrolysis of pyridinium Moity in 0.05 M buffer concentration at the pH 7.0; type: ADME
Outline: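 Pyridinium salt in 0.05 M phosphate buffer, pH 6.0–8.0 (set by pH meter), ionic strength 0.25 M, 25 °C. Decrease in the pyridinium UV absorbance maximum followed over time to give pseudo-first-order kobs and half-life.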

[7] = Effect of Ionic strength (0.50 M NaCl)on the hydrolysis of pyridinium Moity in 0.02 M buffer concentration, pH 7.4,25 degree C; type: ADME
Outline: (§3)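 Pyridinium salt in 0.02 M phosphate buffer, pH 7.4, 25 °C, with NaCl varied 0.10–1.0 M. Loss of the pyridinium chromophore's UV absorbance maximum (conversion to pyridone) followed over time. Pseudo-first-order kobs and half-life derived from that decay.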

[8] = Effect of phosphate buffer on the hydrolysis of alpha Fluoropyridinium Moity at the concentration of 0.02M, pH 8.0, 25 degree C; type: ADME
Outline: (§4)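 α-Fluoropyridinium hydrolysis to pyridone in phosphate buffer at 0.02, 0.05 or 0.10 M, pH 6.5 or 8.0, ionic strength […] °C. Pyridinium UV absorbance maximum followed with time to give pseudo-first-order kobs and half-life.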

[9] = Effect of phosphate buffer on the hydrolysis of alpha Fluoropyridinium Moity at the concentration of 0.05M, pH 6.5, 25 degree C; type: ADME; outline: as §4
[10] = Effect of Ionic strength (0.25 M NaCl)on the hydrolysis of pyridinium Moity in 0.02 M buffer concentration, pH 7.4,25 degree C; type: ADME; outline: as §3
[11] = Half life at the buffer concentration of 0.02 M.; type: ADME; outline: as §4
[12] = system: L1210; assay: In vivo activity against murine L1210 tumor system at the dose of 50 mg/kg, activity expressed as TDS; 5/6; type: functional, Mus musculus; outline: as §1
[13] = Effect of pH on carbamate hydrolysis in 0.05 M buffer concentration at the pH 9.0, 25 degree C.; type: ADME
Outline: (§5)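 Bis-carbamate in acetonitrile–water (1:1; buffer added to a 0.5 mg/mL acetonitrile solution), 0.05 M buffer, ionic strength 0.136 (KCl), 25 ± 0.1 °C. Buffers: phosphate pH 2.0; citrate pH 3.0–3.5; succinate pH 4.0; acetate pH 5.0; phosphate pH 6.0–8.0; borate pH 9.0; carbonate pH 10.0. HPLC bis-carbamate peak-area loss, ln(area0/areat) vs time slope = kobs. Duplicates averaged.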

[14] = system: L1210; assay: In vivo activity against murine L1210 tumor system at the dose of 60 mg/kg, activity expressed as KE; type: functional, Mus musculus; outline: as §1
[15] = In vivo activity against murine M5076 tumor system at the dose of 21.6 mg/kg, activity expressed as %T/C.; type: functional, Mus musculus; outline: as §2
[16] = Effect of pH on carbamate hydrolysis in 0.05 M buffer concentration at the pH 7.4, 25 degree C.; type: ADME; outline: as §5
[17] = Effect of Ionic strength on carbamate hydrolysis in acetonitrile-water at 0.05 M buffer concentration, pH 7.4,25 degree C; type: ADME
Outline: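 Bis-carbamate in acetonitrile–0.05 M phosphate buffer (1:1), pH 7.4, 25 °C, at varied ionic strength. Loss of bis-carbamate HPLC peak area tracked over time. Pseudo-first-order kobs taken from the ln(area0/areat) vs time slope.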

[18] = Half life at the concentration of 0.025 M.; type: ADME
[19] = system: L1210; assay: In vivo activity against murine L1210 tumor system at the dose of 100 mg/kg, activity expressed as KE; type: functional, Mus musculus
[20] = system: L1210; assay: In vivo activity against murine L1210 tumor system at the dose of mg/kg, activity expressed as %T/C.; type: functional, Mus musculus; outline: as §1
[21] = Half life at the ionic strength; type: ADME
[22] = Effect of pH on carbamate hydrolysis in 0.05 M buffer concentration at the pH 5.0, 25 degree C.; type: ADME; outline: as §5
[23] = Effect of pH on carbamate hydrolysis in 0.05 M buffer concentration at the pH 3.0, 25 degree C.; type: ADME; outline: as §5
[24] = system: P388; assay: In vivo activity against P388 Lymphocytic Leukemia in CD2F1 mice at the dose of 100 mg/kg, activity expressed as TDS; 5/6; type: functional, Mus musculus
Outline: (§6)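 CD2F1 mice were inoculated with ascitic fluid holding ca. 10^6 P388 cells. Drug was given daily from 24 h after inoculation, from solutions or suspensions made fresh each day, some as a saline suspension. TDS is survivors/initial animals on day 5. BWD is body weight on day 5 minus day 1. %T/C compares median survival of treated and control mice.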

[25] = In vivo activity against murine M5076 tumor system at the dose of 60 mg/kg, activity expressed as TDS; 10/10; type: functional, Mus musculus
[26] = Half life at the pH 2.0; type: ADME; details: buffer; outline: as §5
[27] = Half life at the buffer concentration of 0.01 M.; type: ADME
Outline: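 Bis-carbamate in acetonitrile–water (1:1), 25 ± 0.1 °C. Citrate buffer at pH 3.0 or phosphate buffer at pH 7.4, at 0.01, 0.025 or 0.05 M, ionic strength 0.136 (KCl). Kinetics followed by HPLC as the decrease in bis-carbamate peak area. The regression slope of ln(area0/areat) vs time gave pseudo-first-order kobs. Duplicates averaged.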

[28] = Effect of pH on carbamate hydrolysis in 0.05 M buffer concentration at the pH 3.5, 25 degree C.; type: ADME; outline: as §5
[29] = system: P388; assay: In vivo activity against P388 Lymphocytic Leukemia in CD2F1 mice at the dose of 200 mg/kg, activity expressed as TDS; 6/6; type: functional, Mus musculus; outline: as §6
[30] = system: P388; assay: In vivo activity against P388 Lymphocytic Leukemia in CD2F1 mice at the dose of 200 mg/kg, activity expressed as body weight difference; T-C; type: functional, Mus musculus; outline: as §6
[31] = Half life at the concentration of 0.05 M.; type: ADME
[32] = system: L1210; assay: In vivo activity against murine L1210 tumor system at the dose of 100 mg/kg, activity expressed as TDS; 6/6; type: functional, Mus musculus; outline: as §1

Compound: CC(C)NC(=O)OCc1c(COC(=O)NC(C)C)c(-c2cc[n+](C)c(F)c2)n2c1CCC2.[I-]
- KE [1]: -2.08
- TDS [2]: 10
- TDS [3]: 10
- KE [4]: -1.59
- KE [5]: 1.25
- K obs [6]: 0.0208 min⁻¹
- K obs [7]: 0.011 min⁻¹
- K obs [8]: 0.0132 min⁻¹
- K obs [9]: 0.0072 min⁻¹
- K obs [10]: 0.02 min⁻¹
- half-life [11]: 52.5 min
- TDS [12]: 5

Compound: CC(C)NC(=O)OCc1c(COC(=O)NC(C)C)c(-c2ccn(C)c(=O)c2)n2c1CCC2
- K obs [13]: 0.0129 min⁻¹
- KE [14]: -0.5
- T/C [15]: 107%
- K obs [16]: 0.013 min⁻¹
- K obs [17]: 0.013 min⁻¹ and 0.0124 min⁻¹ and 0.008 min⁻¹
- half-life [18]: 20.3 min
- KE [19]: -0.22
- T/C [20]: 135%
- T1/2 [21]: 55.89 min and 86.65 min
- half-life [21]: 53.5 min
- K obs [22]: 0.0139 min⁻¹
- K obs [23]: 0.0304 min⁻¹
- TDS [24]: 5
- TDS [25]: 10
- half-life [26]: 2.11 min
- T1/2 [27]: 19.86 min and 52.31 min
- K obs [28]: 0.0214 min⁻¹
- TDS [29]: 6
- BWD [30]: -1.4 g
- half-life [31]: 22.8 min
- TDS [32]: 6
